In the data set the test system is MS2 coat protein. The experiment in a line: apparent Kd, MS2 coat protein; higher = weaker binding; RNA-MaP array; FMN 200 µM where present. In short, it runs like this:
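The apparent Kd comes from binding curves fitted cluster by cluster, filtered, and summarised as a median. Those curves followed SNAP-549-labelled MS2 coat protein from 0.7 or 1.5 nM, doubling to 3 µM, on Illumina sequencing-chip clusters where stalled E. coli RNA polymerase had transcribed the designs, without and then with constant ligand. The buffer was 100 mM Tris-HCl pH 7.5, 80 mM KCl, 4 mM MgCl2, BSA, DTT, yeast tRNA and Tween-20, and green signal was normalised to red-channel RNA signal and control-cluster median Fmax.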

[1] abbreviates: designed as: OFF switch for flavin mononucleotide, no ligand.
Setting [2] is: ligand present: flavin mononucleotide, designed as: OFF switch for flavin mononucleotide.
Setting [3] is: designed as: ON switch for flavin mononucleotide, no ligand.
[4] abbreviates: ligand present: flavin mononucleotide, designed as: ON switch for flavin mononucleotide.

This note sets out measurements from the EternaBench riboswitch data.

The apparent Kd is a dissociation constant that holds for the conditions of the assay. For the sequence “GUGUACGGAGGAUAUGCUGGAAUCUAGCGAAGCUAGGUUCCACAUGAGGAUCACCCAUGUAGAAGGUCGUACAC”, the “apparent Kd” value under setting [1] turned out to be 39.3 nM and the “apparent Kd” value under setting [2] was 16.1 nM.
Consider “GAUUCACAUGAGGAUCACCCAUGUCGUAAUAUGGGAGGAUAUACGUGGACCGUAGUCCGCGUAGAAGGCCUAAUUG”, for which the “apparent Kd” value is 172 nM under setting [3] and 36.6 nM under setting [4].
On to “CCGAUAAUGUAGGAUAUCGUAUCGGAGACGAUACGAGAAGGACAAACAUGAGGAUCACCCAUGUUCCUUAACGG”, for which the “apparent Kd” value amounted to 16.6 nM under setting [1] and 19.9 nM under setting [2].
For “GACCAGGCAGGAUAUACAUGAGGAUCACCCAUGUGUCUGCGUUGGGCACGUGAACACGGUAGAAGGGCCUUGAC”, the “apparent Kd” value runs as follows: under setting [1], 12.2 nM; under setting [2], 22.9 nM.
For the sequence “UUGGAGUUCGUAGGAUAUGUAGGAUAUUCCUACAUGAGGAUCACCCAUGUUGACAUGGAGGAAGGACAGAAGGACGAGCUCCAU”, the “apparent Kd” value came to 206 nM under setting [3] and 225 nM under setting [4].
Taken in the same sequence, the figures for “CCUUGAUAAUAUCUUCACAUGAGGAUCACCCAUGUCGCUCGACAGGAUAUAUUUGAUUUGUUUAAGUAGAAGGGUCGCAGAUUC” were 123 nM and 111 nM.
Take “GCCUCAUAGUAGAAGGGACUUAGACAGUAAAGCAAAUAGAGGAAUUAACAUGAGGAUCACCCAUGUCAGGAUAUACUAAGAGGC”: the “apparent Kd” value runs as follows: under setting [1], 11.3 nM; under setting [2], 12.1 nM.
Consider “UUCGCUAAGGUGUAGCGAGGCUCGCAAGAAGGGUGAUGCACAUGAGGAUCACCCAUGUAAGCCUUACAGGAUAUUGCUUGCCGA”, for which the “apparent Kd” value by setting is: under setting [3], 509 nM; under setting [4], 40.7 nM.
With “CUCUUAGCAGGAUAUACAUUAUCCCAGUCAUGGUCGGCGACACAUGAGGAUCACCCAUGUAGAAGGGCUAUGAG”, the “apparent Kd” value reads like this: under setting [1], 23.4 nM; under setting [2], 52.8 nM.
“GUCAGCUCGUGAGGAUAUACAUGUGCUGGAGACAGCACUAAAGAUUUCACAUGAGGAUCACCCAUGUAGAAGGCACGAGCUGAU”: the “apparent Kd” value runs as follows: under setting [1], 16.4 nM; under setting [2], 37.4 nM.
As to “GGUACGCAUGUAGGAUAUCGAGCUCAAAGAGCUCGAGAAGGACAUGAGGAUCACCCAUGUCCUCACAGACAGUGAGGGCGUACC”, the “apparent Kd” value by setting is: under setting [1], 18 nM; under setting [2], 26.5 nM.
As to “GUAUUUUUACAGAAGGUGUAUUACAUGAGGAUCACCCAUGUUUUAUGGAAUAAAGAUUUUAUUUACAAGGAUAUGUACUAUUUU”, the “apparent Kd” value was 31.7 nM under setting [3] and 20.6 nM under setting [4].
On to “AUCAGCUCGUCAGGAUAUACGUCACUGCUUCGGCAGUGUGGUAAGAUCACAUGAGGAUCACCCAUGUAGAAGGGACGAGCUGAC”, for which the “apparent Kd” value runs as follows: under setting [1], 13.6 nM; under setting [2], 237 nM.
Taken in the same sequence, the figures for “CUAUUUUUACAGAAGGUUUAAUACUAUGUAUGAGAAGGAUAUGUAACAUGAGGAUCACCCAUGUUUUAUUUAUAUGAGGUUCGU” were 13.4 nM and 11.4 nM.
The matching figures for “AUCAGCUCGUGAGGAUAUACGUCACUGCGUCAGCAGUGUGGUAAGAUCACAUGAGGAUCACCCAUGUAGAAGGGACGAGCUGAU”: 15.6 nM and 45.9 nM.
The matching figures for “AUGCUUCACACAGGAUAUUACAACAUGAGGAUCACCCAUGUACAUGACAUGAGGAUCACCCAUGUUAAGAAGGGUGUGAAGCAU”: 261 nM and 505 nM.
In the case of “GCCGCUGUAGGAUAUGCCAGGGUGGCAGCUUGAUGUGUGGCACAUGAGGAUCACCCAUGUAGAAGGACAGAAAG”, the “apparent Kd” value is, setting by setting: under setting [1], 18.7 nM; under setting [2], 50.8 nM.
Taken in the same sequence, the figures for “CGCUCAAUUCAGAAGGAUAGAAUCAGAAGGCGUAACAUGAGGAUCACCCAUGUAUAGAAGUGUAACGAGGAUAUGAAUUGAGCG” were 11.5 nM and 10.2 nM.
As for “GUAGCAUACGGAGGAUAUGUAGGAUCCACAUGAGGAUCACCCAUGUUAAGGACAGAAGGCCGUAUGCUACAAGAGCGAAAGCUC”, the “apparent Kd” value under setting [3] was determined as 10.6 nM and the “apparent Kd” value under setting [4] was 12.3 nM.
Consider “UGCUGUGUCAGAGGAUAUACACCUAUAAUCCAUUGCAAAUAGCGAUGGACAUGAGGAUCACCCAUGUAGAAGGCUGUCACAGCA”, for which the “apparent Kd” value is, setting by setting: under setting [1], 214 nM; under setting [2], 647 nM.
As to “AUAAAACAUGAGGAUCACCCAUGUCAGUUAUCAUGAGGAUAUCCGCCGACCCGGGCGUAAGGAGAAGGCAUAUAAU”, the “apparent Kd” value was 39.3 nM under setting [3] and 20.1 nM under setting [4].
Taken in the same sequence, the figures for “GCGAUAUUGUAAGGAUAUACUCUGUGAUGAAGAGUAGAAGGUACUUACAUGAGGAUCACCCAUGUUUAACGAGAUACUAAUCGC” were 16.6 nM and 13.1 nM.
“UCACGGGAUUGAGGAUAUAUAUUAAUUUUUACAAUAGAAGGCAAAUUGUUAGUUUUUUCACUUUACAUGAGGAUCACCCAUGUU”: the “apparent Kd” value runs as follows: under setting [1], 26.2 nM; under setting [2], 24 nM.
